Active and inactive are the calls of the source.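 Rule for the calls, unless noted: active = mean duplicate potentiation above the buffer control mean plus 5 SD of buffer wells; inactive = the rest.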

Sequence of Potassium voltage-gated channel subfamily KQT member 1 (Homo sapiens) (P51787 whole entry, looked up): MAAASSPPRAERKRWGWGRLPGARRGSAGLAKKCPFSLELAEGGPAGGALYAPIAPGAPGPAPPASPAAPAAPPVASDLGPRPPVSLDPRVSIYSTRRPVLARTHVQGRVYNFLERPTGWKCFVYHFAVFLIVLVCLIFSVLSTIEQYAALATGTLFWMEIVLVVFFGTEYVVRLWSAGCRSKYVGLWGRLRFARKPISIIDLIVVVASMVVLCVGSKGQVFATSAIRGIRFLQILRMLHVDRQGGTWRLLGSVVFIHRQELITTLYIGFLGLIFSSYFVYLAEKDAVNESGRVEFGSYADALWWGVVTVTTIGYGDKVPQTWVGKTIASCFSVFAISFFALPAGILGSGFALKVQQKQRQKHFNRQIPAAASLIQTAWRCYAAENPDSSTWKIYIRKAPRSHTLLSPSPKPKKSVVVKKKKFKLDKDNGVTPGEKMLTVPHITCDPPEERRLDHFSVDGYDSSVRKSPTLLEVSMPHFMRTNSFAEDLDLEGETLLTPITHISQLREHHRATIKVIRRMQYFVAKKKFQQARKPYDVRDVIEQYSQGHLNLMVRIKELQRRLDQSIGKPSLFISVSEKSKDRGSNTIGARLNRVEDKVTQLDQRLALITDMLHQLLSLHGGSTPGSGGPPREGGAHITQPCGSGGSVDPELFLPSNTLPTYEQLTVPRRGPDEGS

For one assay, the target named is Potassium voltage-gated channel subfamily KQT member 2 (Rattus norvegicus) (UniProt O88943). The assay can be described thus: rat KCNQ2 channel potentiation, selectivity assay for KCNQ1 potentiator project, KCNQ2-CHO-K1 cells (AID 493009).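 Note: assay conditions were tuned for KCNQ1 rather than KCNQ2 modulators; signal is max minus min fluorescence divided by baseline after thallium stimulus.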 The conditions noted are these: FluxOR thallium flux fluorescence, at 10 µM; active compounds read high, scaled: buffer 0, activator control 100.
Sequence of Potassium voltage-gated channel subfamily KQT member 2 (Rattus norvegicus) (O88943 whole entry, looked up): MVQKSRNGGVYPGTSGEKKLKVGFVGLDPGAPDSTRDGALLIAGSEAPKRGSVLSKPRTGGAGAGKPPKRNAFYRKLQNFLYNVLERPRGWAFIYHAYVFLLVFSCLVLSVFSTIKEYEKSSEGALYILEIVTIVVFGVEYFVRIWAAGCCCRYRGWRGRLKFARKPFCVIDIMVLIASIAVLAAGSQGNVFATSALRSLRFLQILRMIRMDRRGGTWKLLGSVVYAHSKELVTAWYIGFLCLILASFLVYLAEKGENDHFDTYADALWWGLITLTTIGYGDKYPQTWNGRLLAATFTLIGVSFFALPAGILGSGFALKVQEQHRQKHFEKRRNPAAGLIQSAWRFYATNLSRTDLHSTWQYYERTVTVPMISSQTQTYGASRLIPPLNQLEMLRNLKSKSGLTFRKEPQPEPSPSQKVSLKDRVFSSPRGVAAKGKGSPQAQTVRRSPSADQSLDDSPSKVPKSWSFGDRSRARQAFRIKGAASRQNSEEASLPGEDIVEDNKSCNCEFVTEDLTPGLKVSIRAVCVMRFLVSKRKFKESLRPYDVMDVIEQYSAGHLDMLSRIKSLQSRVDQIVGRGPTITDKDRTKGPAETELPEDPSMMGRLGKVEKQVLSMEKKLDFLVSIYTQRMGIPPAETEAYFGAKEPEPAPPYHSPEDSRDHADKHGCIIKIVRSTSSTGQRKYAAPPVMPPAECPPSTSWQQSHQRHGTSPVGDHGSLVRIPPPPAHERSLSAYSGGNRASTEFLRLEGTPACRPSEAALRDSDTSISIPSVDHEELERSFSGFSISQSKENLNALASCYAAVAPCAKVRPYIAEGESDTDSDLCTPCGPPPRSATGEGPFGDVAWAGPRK
Turning to `Cc1sc(N/N=C/c2ccco2)nc1-c1ccccc1`, the result was inactive.
Still for that read-out and setting: in the case of `COc1ccc(CN(C)C(=O)c2cccc(NS(=O)(=O)c3ccccc3)c2)cc1F` it was “inactive”; in that of `S=c1nc2ccccc2c2nc(-c3ccccc3)[nH]n12`, “inactive”.
On to `CC(=O)Nc1cccc(/C(C)=N/NC(=O)c2ccc(Cl)cc2Cl)c1`, for which the result was inactive.
For `Cc1ccc(NC(=O)C(=O)NNC(=O)c2cccs2)cc1`, the potentiation is 326% (active).
As to `Cc1ccccc1C(=O)NC1CC(C)(C)NC(C)(C)C1`, the result was inactive.
In the case of `CN(C)c1nc(=Nc2cccc(Cl)c2)ss1`, the potentiation was 273% (active).
Take `CC1=NN(C(=O)c2csc(C(C)C)c2)C(O)(C(F)(F)F)C1` (stereo not drawn): the potentiation is 178% (active).
Turning to `COn1c(SCc2ccc(C)cc2C)nc2ccccc2c1=O`, the result was inactive.
Turning to `Cc1cc(C(=O)N/N=C/c2cccs2)no1`, the outcome was inactive.
With `CSC(=S)N/N=C/c1ccc(Br)cc1`, the potentiation was 179% (active).
The same measure, in the same setting: for `CC(/C=N/n1c(C2CCCCC2)n[nH]c1=S)=C\c1ccccc1` the value was 423% (active).
Regarding `O=C(Cn1c(C(F)(F)F)nc2ccccc21)N=Nc1c(O)[nH]c2ccc(Br)cc12`, the result was inactive.
With `O=C(Nc1ccccc1F)C1C2C=CC3(O2)C1C(=O)N(c1cccnc1)C3C(=O)NC1CCCCC1` (stereo not drawn), the result was inactive.
As to `CCCNC(=O)C(=O)N/N=C/c1cccs1`, the result was inactive.
On the same count and under the same terms, for `Nc1ccccc1OCCOCCOc1ccccc1N` the value was “inactive”; for `Cc1cc(C)cc(C(=O)OCC(=O)NCC(F)(F)F)c1`, “inactive”.
Consider `O=c1c2cc(Cl)ccc2nc(-c2ccccc2)n1O`, for which the potentiation is 269% (active).
As to `S=c1[nH]nc(-c2ccc(Cl)cc2Cl)n1-c1ccc(Cl)cc1`, the potentiation is 167% (active).
On the same count and under the same terms, for `O=C(CCC1CCN(C(=O)c2cncs2)CC1)Nc1ccccc1` the value was 464% (active).
For the compound `NS(=O)(=O)c1ccc(CCNC(=O)COC(=O)c2cc([N+](=O)[O-])ccc2N2CCOCC2)cc1`, the outcome was inactive.
`Cc1c(/C=N\NC(=O)c2ccc(F)cc2)cnn1C`: the result was inactive.
On to `C=CCn1c(-c2cc(-c3ccc(C)cc3)nc3ccccc23)n[nH]c1=S`, for which the potentiation was 170% (active).
On to `O=C(COC(=O)C1C2CC3OC(=O)C1C3C2)Nc1ccc(Cl)cc1` (stereo not drawn), for which the result was inactive.
On the same count and under the same terms, in the case of `O=C(c1ccco1)N1CCN=C1SCc1ccc(F)cc1` it was “inactive”; in that of `Cc1cc(C(=O)N2CCCC(N3CCN(c4cccc(Cl)c4)CC3)C2)n(C)n1` (stereo not drawn), “inactive”.
For the compound `CC(C)CC(=O)NC(=S)Nc1nc(-c2ccccc2)cs1`, the potentiation is 316% (active).
Still for that read-out and setting: for `Cc1ccc(-c2nc(N)s[n+]2-c2ccccc2)cc1` the value was 155% (active).
Consider `Cc1ccc(C)c(N(CC(=O)NC2CCCC2)C(=O)CCC(=O)Nc2nccs2)c1`, for which the result was inactive.
Still for that read-out and setting: for `CCOC(=O)Nc1ccc2c(c1)N(CCCN(C)C)c1ccccc1CC2` the value was “inactive”.
For the compound `CC(C)(C)C(=O)NC(=S)NNC(=O)c1ccc(Cl)cc1Cl`, the potentiation was 171% (active).
As to `O=C(c1ccccc1[N+](=O)[O-])N1CCN(c2ccc(N3CCOCC3)nn2)CC1`, the outcome was inactive.
Consider `Fc1ccc(NC(=S)N/N=C/c2ccc(F)c(F)c2)c(F)c1`, for which the result was inactive.
Still for that read-out and setting: in the case of `Oc1c(Br)cc(Br)cc1C=NCc1ccccc1` it was “inactive”.
`CN(C)c1ccc(C(=O)Nc2nnc(C3=COCCO3)o2)cc1`: the result was inactive.
On the same count and under the same terms, for `CCOC(=O)c1ccc(Nc2nc(N3CCOCC3)nc(N3CCOCC3)n2)cc1` the value was “inactive”.
With `COc1ccc(N/C=C/C(=O)c2cc(OC)c(OC)c(OC)c2)cc1`, the potentiation is 365% (active).
Same read-out and setting: in the case of `Cc1cc(Cl)n2nc(C)c(-c3ccc(Cl)cc3)c2n1` it was 340% (active).
Turning to `O=C1c2ccccc2C2(c3cc(C(F)(F)F)cc(C(F)(F)F)c3)NCCN12` (stereo not drawn), the outcome was inactive.

A further assay has as its target Potassium voltage-gated channel subfamily KQT member 1 (Homo sapiens) (UniProt P51787). The assay can be described thus: KCNQ1 channel current potentiators, confirmation, orthogonal assay for KCNQ1 potentiator project, IonWorks patch clamp, KCNQ1-CHO cells (AID 493184;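 active = current rise at least 3 SD above the untreated control mean in each of two repeat wells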). The conditions noted are these: automated patch clamp current, at 10 µM; active compounds read high. A digest of the protocol:
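Read-out: Percent current increase versus pre-compound level | Assay system: CHO cells carrying KCNQ1 | Measured by: Automated perforated-patch electrophysiology | Medium: External bath solution at pH 7.4 | Dosing: One dose, 10 µM final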
(In general: Patch clamp records ionic current or voltage across a cell membrane.)
On to `Cc1sc(N/N=C/c2ccco2)nc1-c1ccccc1`, for which the outcome was inactive.
Same read-out and setting: for `COc1ccc(CN(C)C(=O)c2cccc(NS(=O)(=O)c3ccccc3)c2)cc1F` the value was “inactive”; for `S=c1nc2ccccc2c2nc(-c3ccccc3)[nH]n12`, “inactive”.
On the same count and under the same terms, for `CC(=O)Nc1cccc(/C(C)=N/NC(=O)c2ccc(Cl)cc2Cl)c1` the value was “inactive”; for `Cc1ccc(NC(=O)C(=O)NNC(=O)c2cccs2)cc1`, “inactive”; for `Cc1ccccc1C(=O)NC1CC(C)(C)NC(C)(C)C1`, “inactive”.
With `CN(C)c1nc(=Nc2cccc(Cl)c2)ss1`, the outcome was inactive.
Same read-out and setting: in the case of `CC1=NN(C(=O)c2csc(C(C)C)c2)C(O)(C(F)(F)F)C1` (stereo not drawn) it was “inactive”.
Same read-out and setting: in the case of `COn1c(SCc2ccc(C)cc2C)nc2ccccc2c1=O` it was “inactive”.
As to `Cc1cc(C(=O)N/N=C/c2cccs2)no1`, the result was inactive.
Same read-out and setting: in the case of `CSC(=S)N/N=C/c1ccc(Br)cc1` it was “inactive”; in that of `CC(/C=N/n1c(C2CCCCC2)n[nH]c1=S)=C\c1ccccc1`, “inactive”; in that of `O=C(Cn1c(C(F)(F)F)nc2ccccc21)N=Nc1c(O)[nH]c2ccc(Br)cc12`, “inactive”.
The same measure, in the same setting: in the case of `O=C(Nc1ccccc1F)C1C2C=CC3(O2)C1C(=O)N(c1cccnc1)C3C(=O)NC1CCCCC1` (stereo not drawn) it was “inactive”.
Turning to `CCCNC(=O)C(=O)N/N=C/c1cccs1`, the outcome was inactive.
Regarding `Nc1ccccc1OCCOCCOc1ccccc1N`, the outcome was inactive.
For `Cc1cc(C)cc(C(=O)OCC(=O)NCC(F)(F)F)c1`, the outcome was inactive.
On the same count and under the same terms, in the case of `O=c1c2cc(Cl)ccc2nc(-c2ccccc2)n1O` it was “inactive”; in that of `S=c1[nH]nc(-c2ccc(Cl)cc2Cl)n1-c1ccc(Cl)cc1`, “inactive”.
For `O=C(CCC1CCN(C(=O)c2cncs2)CC1)Nc1ccccc1`, the result was inactive.
With `NS(=O)(=O)c1ccc(CCNC(=O)COC(=O)c2cc([N+](=O)[O-])ccc2N2CCOCC2)cc1`, the outcome was inactive.
On the same count and under the same terms, for `Cc1c(/C=N\NC(=O)c2ccc(F)cc2)cnn1C` the value was “inactive”; for `C=CCn1c(-c2cc(-c3ccc(C)cc3)nc3ccccc23)n[nH]c1=S`, “inactive”.
With `O=C(COC(=O)C1C2CC3OC(=O)C1C3C2)Nc1ccc(Cl)cc1` (stereo not drawn), the outcome was inactive.
With `O=C(c1ccco1)N1CCN=C1SCc1ccc(F)cc1`, the outcome was inactive.
The same measure, in the same setting: for `Cc1cc(C(=O)N2CCCC(N3CCN(c4cccc(Cl)c4)CC3)C2)n(C)n1` (stereo not drawn) the value was “inactive”; for `CC(C)CC(=O)NC(=S)Nc1nc(-c2ccccc2)cs1`, “inactive”.
Regarding `Cc1ccc(-c2nc(N)s[n+]2-c2ccccc2)cc1`, the result was inactive.
The same measure, in the same setting: for `Cc1ccc(C)c(N(CC(=O)NC2CCCC2)C(=O)CCC(=O)Nc2nccs2)c1` the value was “inactive”.
Same read-out and setting: in the case of `CCOC(=O)Nc1ccc2c(c1)N(CCCN(C)C)c1ccccc1CC2` it was “inactive”; in that of `CC(C)(C)C(=O)NC(=S)NNC(=O)c1ccc(Cl)cc1Cl`, “inactive”.
Still for that read-out and setting: for `O=C(c1ccccc1[N+](=O)[O-])N1CCN(c2ccc(N3CCOCC3)nn2)CC1` the value was “inactive”; for `Fc1ccc(NC(=S)N/N=C/c2ccc(F)c(F)c2)c(F)c1`, “inactive”.
With `Oc1c(Br)cc(Br)cc1C=NCc1ccccc1`, the outcome was inactive.
Same read-out and setting: in the case of `CN(C)c1ccc(C(=O)Nc2nnc(C3=COCCO3)o2)cc1` it was “inactive”.
Still for that read-out and setting: in the case of `CCOC(=O)c1ccc(Nc2nc(N3CCOCC3)nc(N3CCOCC3)n2)cc1` it was “inactive”; in that of `COc1ccc(N/C=C/C(=O)c2cc(OC)c(OC)c(OC)c2)cc1`, “inactive”; in that of `Cc1cc(Cl)n2nc(C)c(-c3ccc(Cl)cc3)c2n1`, “inactive”.
The same measure, in the same setting: for `O=C1c2ccccc2C2(c3cc(C(F)(F)F)cc(C(F)(F)F)c3)NCCN12` (stereo not drawn) the value was “inactive”.
